ChEMBL document CHEMBL1765003, “Discovery of (1S,2R,3R)-2,3-dimethyl-2-phenyl-1-sulfamidocyclopropanecarboxylates: novel and highly selective aggrecanase inhibitors” (J Med Chem, 2011)

What was measured:
Cytochrome P450 2C19 = Cytochrome P450 2C19 (Homo sapiens, UniProt P33261); test: Inhibition of CYP2C19 at up to 50 uM; format: ADME
[1] = molecular target: Matrix metalloproteinase-14 (Homo sapiens, UniProt P50281); test: Inhibition of human recombinant MMP14 after 60 mins by fluorescence plate reader
Summary of the method: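 Recombinant human enzyme at 20 ng/mL with 10 μM MOCAc-Lys-Pro-Leu-Gly-Leu-A2pr(Dnp)-Ala-Arg-NH₂, in 100 mM Tris-HCl pH 7.5, 150 mM NaCl, 10 mM CaCl₂, 0.05% Brij-35. Enzyme pretreated with inhibitor for 15 min at 25 °C, then substrate added. Fluorescence (ex 325, em 405 nm) read at 60 min. IC50 taken from three points in the linear range; mean of ≥2 determinations.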

[2] = molecular target: T1, A disintegrin and metalloproteinase with thrombospondin motifs 5 (Homo sapiens, UniProt Q9UNA0); test: Inhibition of human recombinant aggrecanase 2 after 150 mins by fluorescence plate reader
T1 sequence (Q9UNA0 whole entry): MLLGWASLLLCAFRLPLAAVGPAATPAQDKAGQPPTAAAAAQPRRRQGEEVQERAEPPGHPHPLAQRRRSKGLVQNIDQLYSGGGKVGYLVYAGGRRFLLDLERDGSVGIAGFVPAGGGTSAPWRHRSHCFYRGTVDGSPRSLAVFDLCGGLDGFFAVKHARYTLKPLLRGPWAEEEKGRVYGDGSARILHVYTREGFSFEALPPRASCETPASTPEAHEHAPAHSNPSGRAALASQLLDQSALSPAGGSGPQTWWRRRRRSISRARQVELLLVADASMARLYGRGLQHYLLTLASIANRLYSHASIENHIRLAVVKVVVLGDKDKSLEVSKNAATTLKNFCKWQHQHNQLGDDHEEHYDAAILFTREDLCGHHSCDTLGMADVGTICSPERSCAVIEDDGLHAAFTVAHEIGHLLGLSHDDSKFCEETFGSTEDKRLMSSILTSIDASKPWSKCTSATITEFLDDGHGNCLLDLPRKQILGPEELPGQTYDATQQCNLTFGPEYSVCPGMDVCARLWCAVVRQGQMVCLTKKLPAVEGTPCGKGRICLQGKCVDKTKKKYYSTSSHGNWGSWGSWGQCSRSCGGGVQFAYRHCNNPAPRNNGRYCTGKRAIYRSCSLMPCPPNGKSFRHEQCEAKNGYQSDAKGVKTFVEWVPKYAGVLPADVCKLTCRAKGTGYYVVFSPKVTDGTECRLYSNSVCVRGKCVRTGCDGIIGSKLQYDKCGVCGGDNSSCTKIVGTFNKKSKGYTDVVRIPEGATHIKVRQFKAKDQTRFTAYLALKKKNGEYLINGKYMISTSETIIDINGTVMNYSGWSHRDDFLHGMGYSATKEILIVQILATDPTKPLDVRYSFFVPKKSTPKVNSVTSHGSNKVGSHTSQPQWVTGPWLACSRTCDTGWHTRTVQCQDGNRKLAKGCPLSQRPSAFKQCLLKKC

Cytochrome P450 2C9 = Cytochrome P450 2C9 (Homo sapiens, UniProt P11712); test: Inhibition of CYP2C9 at up to 50 uM; format: ADME
Cytochrome P450 1A2 = molecular target: T2, Cytochrome P450 1A2 (Homo sapiens, UniProt P05177); test: Inhibition of CYP1A2 at up to 50 uM; format: ADME
T2 sequence (P05177 whole entry): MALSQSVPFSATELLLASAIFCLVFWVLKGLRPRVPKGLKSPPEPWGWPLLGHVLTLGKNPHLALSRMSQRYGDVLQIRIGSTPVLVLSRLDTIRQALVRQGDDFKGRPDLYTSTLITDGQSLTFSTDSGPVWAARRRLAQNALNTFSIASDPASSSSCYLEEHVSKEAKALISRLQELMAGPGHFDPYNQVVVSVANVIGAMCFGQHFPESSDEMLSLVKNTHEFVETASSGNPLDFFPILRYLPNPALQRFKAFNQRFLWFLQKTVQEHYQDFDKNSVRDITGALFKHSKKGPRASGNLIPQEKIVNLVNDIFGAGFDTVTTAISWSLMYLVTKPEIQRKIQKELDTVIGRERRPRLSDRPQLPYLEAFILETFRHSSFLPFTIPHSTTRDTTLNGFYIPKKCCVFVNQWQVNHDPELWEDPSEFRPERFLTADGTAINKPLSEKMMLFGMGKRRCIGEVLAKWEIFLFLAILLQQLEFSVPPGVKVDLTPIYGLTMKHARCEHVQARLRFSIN

[3] = Volume of distribution at steady state in Sprague-Dawley rat at 1 mg/kg, iv; format: ADME, organism-based; set-up: dose 1 mg/kg, route intravenous; conditions: in vivo, read-out: Vdss
Summary of the method: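 Intravenous dose of 1 mg/kg. Blood sampled at 0.50, 1, 2, 4, 8 and 24 h. Plasma obtained by centrifugation at 10 000 rpm for 5 min and kept at −20 °C until analysis.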

[4] = AUC in Sprague-Dawley rat at 10 mg/kg, po; format: ADME, organism-based; set-up: dose 10 mg/kg, route oral; conditions: plasma
[5] = Oral bioavailability in Sprague-Dawley rat at 10 mg/kg; format: ADME, organism-based; conditions: Sprague-Dawley, in vivo
[6] = molecular target: Matrix metalloproteinase-9 (Homo sapiens, UniProt P14780); test: Inhibition of human recombinant MMP9 after 60 mins by fluorescence plate reader
Summary of the method: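 rh-MMP-9 at 4 ng/mL with 10 μM MOCAc-Pro-Leu-Gly-Leu-A2pr(Dnp)-Ala-Arg-NH₂, in 100 mM Tris-HCl pH 7.5, 150 mM NaCl, 10 mM CaCl₂, 0.05% Brij-35. Enzyme and inhibitor preincubated for 15 min at 25 °C before substrate. Fluorescence (ex 325/em 405 nm) read at 60 min. IC50 from three linear-range points; ≥2 runs averaged.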

Matrix metalloproteinase-9, sequence (P14780 whole entry): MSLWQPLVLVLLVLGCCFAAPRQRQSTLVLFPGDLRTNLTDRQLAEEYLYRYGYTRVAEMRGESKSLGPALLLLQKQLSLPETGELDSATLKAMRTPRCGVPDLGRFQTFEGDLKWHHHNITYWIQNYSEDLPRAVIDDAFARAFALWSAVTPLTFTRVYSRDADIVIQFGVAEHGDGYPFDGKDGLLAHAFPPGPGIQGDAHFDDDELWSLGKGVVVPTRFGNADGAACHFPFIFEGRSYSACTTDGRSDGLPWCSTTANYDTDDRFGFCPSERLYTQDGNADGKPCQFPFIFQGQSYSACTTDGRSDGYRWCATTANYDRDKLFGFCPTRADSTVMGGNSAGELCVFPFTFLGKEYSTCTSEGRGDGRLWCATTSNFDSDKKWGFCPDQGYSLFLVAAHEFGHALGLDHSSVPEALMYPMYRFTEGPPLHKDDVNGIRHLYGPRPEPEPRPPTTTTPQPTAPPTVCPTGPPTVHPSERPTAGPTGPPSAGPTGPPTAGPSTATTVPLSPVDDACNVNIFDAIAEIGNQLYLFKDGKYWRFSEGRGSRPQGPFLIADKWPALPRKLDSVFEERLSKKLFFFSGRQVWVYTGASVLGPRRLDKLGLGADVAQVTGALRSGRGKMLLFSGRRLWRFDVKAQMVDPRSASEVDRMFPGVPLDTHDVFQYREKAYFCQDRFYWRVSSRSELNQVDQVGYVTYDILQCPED
Cytochrome P450 2C19, sequence (P33261 whole entry): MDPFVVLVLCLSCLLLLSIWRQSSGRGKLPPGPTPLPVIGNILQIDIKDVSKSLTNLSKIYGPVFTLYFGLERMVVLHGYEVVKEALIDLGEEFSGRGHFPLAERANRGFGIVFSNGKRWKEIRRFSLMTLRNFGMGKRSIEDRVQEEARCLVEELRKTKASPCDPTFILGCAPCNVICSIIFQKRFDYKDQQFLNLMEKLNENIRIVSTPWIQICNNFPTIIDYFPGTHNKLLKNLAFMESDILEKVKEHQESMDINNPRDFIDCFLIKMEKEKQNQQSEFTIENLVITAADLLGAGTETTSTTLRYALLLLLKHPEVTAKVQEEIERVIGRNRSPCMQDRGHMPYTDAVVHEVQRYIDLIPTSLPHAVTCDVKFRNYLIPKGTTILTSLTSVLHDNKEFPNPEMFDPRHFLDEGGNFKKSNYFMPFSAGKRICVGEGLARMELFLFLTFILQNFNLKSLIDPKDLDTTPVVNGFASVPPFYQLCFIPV
Cytochrome P450 2C9, sequence (P11712 whole entry): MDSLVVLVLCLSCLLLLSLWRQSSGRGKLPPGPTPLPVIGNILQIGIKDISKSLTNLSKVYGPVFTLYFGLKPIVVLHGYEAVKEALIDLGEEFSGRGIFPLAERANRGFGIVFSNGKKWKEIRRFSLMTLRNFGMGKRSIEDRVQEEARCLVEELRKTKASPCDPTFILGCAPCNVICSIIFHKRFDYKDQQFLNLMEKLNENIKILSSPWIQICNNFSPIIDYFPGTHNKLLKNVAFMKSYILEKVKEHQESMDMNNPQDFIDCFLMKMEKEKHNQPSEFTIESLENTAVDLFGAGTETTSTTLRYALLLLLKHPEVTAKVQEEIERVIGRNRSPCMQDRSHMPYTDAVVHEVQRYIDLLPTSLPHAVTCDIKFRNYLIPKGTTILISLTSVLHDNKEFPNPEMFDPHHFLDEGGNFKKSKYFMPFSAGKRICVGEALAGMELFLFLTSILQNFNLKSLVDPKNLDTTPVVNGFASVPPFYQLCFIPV

With `C[C@@H]1[C@](C)(c2ccccc2)[C@]1(NS(=O)(=O)N1CCc2c(nc3cc(F)ccn23)C1)C(=O)O` the “inhibition (INH)” value (Cytochrome P450 2C19) was “Not Active”, the IC50 [1] was greater than 10 µM and the IC50 [2] was 0.0084 µM. For the same molecule, the “inhibition (INH)” value (Cytochrome P450 2C9) was “Not Active”, the “inhibition (INH)” value (Cytochrome P450 1A2) was “Not Active” and the Vd [3] was 0.25 L/kg. The AUC [4] was 421 µM·h, the bioavailability [5] was 103% and the IC50 [6] was greater than 10 µM.
